Laboratory results: ChEMBL document CHEMBL1136005 (J Med Chem, 2002)
In brackets after ≈: the same amount, converted by molar mass. Values belong to the molecule of their own block, whether it stands above or below them.

How the values were obtained:
[1] = Plasma concentration was determined after 1 hr at a dose 30 mg/kg administered orally to rat-2; type: ADME, organism-based; set-up: dose 30 mg/kg, route oral; conditions: po
Method in brief: (§1)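 Sprague-Dawley rats, n=2 per compound, dosed orally at 30 mg/kg. Plasma drug concentration measured 1 and 8 h after dosing.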

[2] = Plasma concentration was determined after 8 hr at a dose 30 mg/kg administered orally to rat-1; type: ADME, organism-based; set-up: dose 30 mg/kg, route oral; conditions: po; method in brief: as §1
[3] = Plasma concentration was determined after 8 hr at a dose 30 mg/kg administered orally to rat-2; type: ADME, organism-based; set-up: dose 30 mg/kg, route oral; conditions: po; method in brief: as §1
[4] = Plasma concentration was determined after 1 hr at a dose 30 mg/kg administered orally to rat-1; type: ADME, organism-based; set-up: dose 30 mg/kg, route oral; conditions: po; method in brief: as §1
[5] = biological target: Platelet-derived growth factor receptor (Homo sapiens, UniProt P09619+P16234); assay: Concentration required for 50% inhibition against autophosphorylation of Platelet-derived growth factor receptor beta in intact cells using a two site ELISA; type: cell-based
[6] = Plasma concentration was determined after 1 hr at a dose 30 mg/kg administered orally to rat-3; type: ADME, organism-based; set-up: dose 30 mg/kg, route oral; conditions: po; method in brief: as §1
[7] = Plasma concentration was determined after 1 hr at a dose 30 mg/kg administered orally to rat-4; type: ADME, organism-based; set-up: dose 30 mg/kg, route oral; conditions: po; method in brief: as §1
[8] = Plasma concentration was determined after 8 hr at a dose 30 mg/kg administered orally to rat-3; type: ADME, organism-based; set-up: dose 30 mg/kg, route oral; conditions: po; method in brief: as §1
[9] = Plasma concentration was determined after 8 hr at a dose 30 mg/kg administered orally to rat-4; type: ADME, organism-based; set-up: dose 30 mg/kg, route oral; conditions: po; method in brief: as §1
[10] = biological target: Platelet-derived growth factor receptor alpha (Homo sapiens, UniProt P16234); assay: Inhibition of PDGF receptor alpha autophosphorylation
[11] = biological target: Fibroblast growth factor receptor (Homo sapiens, UniProt P22607+P11362+P22455+P21802); assay: Inhibition of Fibroblast growth factor receptor autophosphorylation; type: protein assay
[12] = biological target: T1, Receptor-type tyrosine-protein kinase FLT3 (Homo sapiens, UniProt P36888); assay: Inhibition of Flt3 autophosphorylation
T1 sequence (P36888 whole entry): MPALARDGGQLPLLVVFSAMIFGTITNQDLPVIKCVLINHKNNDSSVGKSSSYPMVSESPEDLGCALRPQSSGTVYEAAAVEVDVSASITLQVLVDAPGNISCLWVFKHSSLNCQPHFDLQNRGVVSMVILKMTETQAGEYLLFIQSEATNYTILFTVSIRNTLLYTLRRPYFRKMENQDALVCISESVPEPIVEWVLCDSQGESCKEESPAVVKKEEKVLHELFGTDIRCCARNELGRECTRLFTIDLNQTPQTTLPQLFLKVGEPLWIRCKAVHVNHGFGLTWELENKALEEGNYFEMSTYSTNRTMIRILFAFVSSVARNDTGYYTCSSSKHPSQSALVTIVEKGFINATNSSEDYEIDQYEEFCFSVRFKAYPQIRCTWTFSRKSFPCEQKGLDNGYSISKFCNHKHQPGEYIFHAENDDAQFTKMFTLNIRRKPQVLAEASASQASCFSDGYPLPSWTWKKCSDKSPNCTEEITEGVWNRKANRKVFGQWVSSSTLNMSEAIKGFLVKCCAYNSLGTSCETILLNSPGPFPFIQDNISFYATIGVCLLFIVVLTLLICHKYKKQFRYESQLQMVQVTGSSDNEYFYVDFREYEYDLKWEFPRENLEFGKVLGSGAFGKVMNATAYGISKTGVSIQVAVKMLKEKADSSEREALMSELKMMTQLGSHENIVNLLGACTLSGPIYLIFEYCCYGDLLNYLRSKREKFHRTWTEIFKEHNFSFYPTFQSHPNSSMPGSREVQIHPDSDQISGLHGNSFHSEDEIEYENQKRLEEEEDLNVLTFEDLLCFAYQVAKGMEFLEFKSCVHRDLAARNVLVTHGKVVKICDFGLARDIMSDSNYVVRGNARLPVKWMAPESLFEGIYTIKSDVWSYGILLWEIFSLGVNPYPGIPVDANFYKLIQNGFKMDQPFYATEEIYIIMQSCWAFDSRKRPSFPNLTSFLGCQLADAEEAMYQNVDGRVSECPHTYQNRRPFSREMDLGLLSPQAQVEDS

[13] = biological target: Mitogen-activated protein kinase; ERK1/ERK2 (Homo sapiens, UniProt P27361+P28482); assay: Inhibition of Extracellular signal-regulated kinase (Erk); type: protein assay
Method in brief: (§2)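 Substrate phosphorylation measured in an in vitro assay with purified enzyme; IC50 values in µmol/L.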

[14] = biological target: Mast/stem cell growth factor receptor Kit (Homo sapiens, UniProt P10721); assay: Inhibition of Mast/stem cell growth factor receptor (c-kit) autophosphorylation
[15] = biological target: T2, Dual specificity mitogen-activated protein kinase kinase 3 (Homo sapiens, UniProt P46734); assay: Inhibition of Mitogen activated protein kinase kinase 3; method in brief: as §2
T2 sequence (P46734 whole entry): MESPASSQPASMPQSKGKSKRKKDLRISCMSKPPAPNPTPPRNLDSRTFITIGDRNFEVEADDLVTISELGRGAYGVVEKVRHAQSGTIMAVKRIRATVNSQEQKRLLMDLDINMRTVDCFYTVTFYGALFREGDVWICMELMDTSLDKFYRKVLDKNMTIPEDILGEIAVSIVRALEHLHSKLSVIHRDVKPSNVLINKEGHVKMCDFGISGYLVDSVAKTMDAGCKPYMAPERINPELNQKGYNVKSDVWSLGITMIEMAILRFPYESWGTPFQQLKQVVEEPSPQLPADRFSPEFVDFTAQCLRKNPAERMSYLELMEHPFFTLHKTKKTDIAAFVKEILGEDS

[16] = biological target: Dual specificity mitogen-activated protein kinase kinase 1 (Homo sapiens, UniProt Q02750); assay: Inhibition of Mitogen activated protein kinase kinase 1; method in brief: as §2
MAP kinase p38 = MAP kinase p38 (Homo sapiens, UniProt O15264+Q15759+Q16539+P53778); assay: Inhibition of Mitogen-activated protein kinase p38; type: protein assay; method in brief: as §2
[17] = biological target: T3, Dual specificity mitogen-activated protein kinase kinase 6 (Homo sapiens, UniProt P52564); assay: Inhibition of Mitogen activated protein kinase kinase 6; method in brief: as §2
T3 sequence (P52564 whole entry): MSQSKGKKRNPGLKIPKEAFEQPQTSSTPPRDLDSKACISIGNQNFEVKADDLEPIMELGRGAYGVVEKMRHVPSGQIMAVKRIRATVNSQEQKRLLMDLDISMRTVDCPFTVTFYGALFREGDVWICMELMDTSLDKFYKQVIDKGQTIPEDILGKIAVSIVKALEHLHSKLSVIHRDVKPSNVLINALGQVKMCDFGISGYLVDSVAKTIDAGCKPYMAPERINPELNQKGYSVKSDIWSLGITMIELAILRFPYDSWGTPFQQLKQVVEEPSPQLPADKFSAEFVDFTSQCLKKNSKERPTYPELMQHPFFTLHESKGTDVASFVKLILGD

Protein kinase C (PKC) = assay: Inhibition of Protein kinase C; type: protein assay; method in brief: as §2
[18] = biological target: cAMP-dependent protein kinase (PKA) (Homo sapiens, UniProt P22694+P17612+P22612); assay: Inhibition of Protein kinase A (PKA); type: protein assay; method in brief: as §2
[19] = biological target: Proto-oncogene tyrosine-protein kinase Src (Homo sapiens, UniProt P12931); assay: Inhibition of Src protein tyrosine kinase; method in brief: as §2
[20] = biological target: Mitogen-activated protein kinase 8 (Homo sapiens, UniProt P45983); assay: Inhibition of c-Jun N-terminal kinase (Jnk); method in brief: as §2
[21] = biological target: Macrophage colony-stimulating factor 1 receptor (Homo sapiens, UniProt P07333); assay: Inhibition of Colony stimulating factor 1 receptor (CSF-1R) autophosphorylation
[22] = Plasma concentration was determined after 8 hr at a dose 30 mg/kg administered orally to rat-11; type: ADME, organism-based; set-up: dose 30 mg/kg, route oral; conditions: po; method in brief: as §1
[23] = Solubility in aqueous phosphate buffer (pH 7.4) at 20c was determined; type: physicochemical
[24] = Plasma concentration was determined after 1 hr at a dose 30 mg/kg administered orally to rat-12; type: ADME, organism-based; set-up: dose 30 mg/kg, route oral; conditions: po; method in brief: as §1
[25] = pharmacokinetic parameter was evaluated after oral administration of 30 mg/kg to rat; type: ADME, organism-based; set-up: dose 30 mg/kg, route oral; conditions: in vivo
Method in brief: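 Sprague-Dawley rats, n=3, dosed orally at 30 mg/kg. Plasma drug concentrations were followed to derive Tmax (h), Cmax (µg/mL), T1/2 (h) and AUC0-∞ (µg h/mL).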

[26] = Lipophilicity was reported; type: physicochemical; conditions: octanol/water
[27] = Plasma concentration was determined after 8 hr at a dose 30 mg/kg administered orally to rat-12; type: ADME, organism-based; set-up: dose 30 mg/kg, route oral; conditions: po; method in brief: as §1
[28] = Plasma concentration was determined after 1 hr at a dose 30 mg/kg administered orally to rat-11; type: ADME, organism-based; set-up: dose 30 mg/kg, route oral; conditions: po; method in brief: as §1
[29] = Plasma concentration was determined after 1 hr at a dose 30 mg/kg administered orally to rat-13; type: ADME, organism-based; set-up: dose 30 mg/kg, route oral; conditions: po; method in brief: as §1
[30] = Plasma concentration was determined after 1 hr at a dose 30 mg/kg administered orally to rat-14; type: ADME, organism-based; set-up: dose 30 mg/kg, route oral; conditions: po; method in brief: as §1
[31] = Plasma concentration was determined after 8 hr at a dose 30 mg/kg administered orally to rat-13; type: ADME, organism-based; set-up: dose 30 mg/kg, route oral; conditions: po; method in brief: as §1
[32] = Plasma concentration was determined after 8 hr at a dose 30 mg/kg administered orally to rat-14; type: ADME, organism-based; set-up: dose 30 mg/kg, route oral; conditions: po; method in brief: as §1

Sequence of Mast/stem cell growth factor receptor Kit (P10721 whole entry): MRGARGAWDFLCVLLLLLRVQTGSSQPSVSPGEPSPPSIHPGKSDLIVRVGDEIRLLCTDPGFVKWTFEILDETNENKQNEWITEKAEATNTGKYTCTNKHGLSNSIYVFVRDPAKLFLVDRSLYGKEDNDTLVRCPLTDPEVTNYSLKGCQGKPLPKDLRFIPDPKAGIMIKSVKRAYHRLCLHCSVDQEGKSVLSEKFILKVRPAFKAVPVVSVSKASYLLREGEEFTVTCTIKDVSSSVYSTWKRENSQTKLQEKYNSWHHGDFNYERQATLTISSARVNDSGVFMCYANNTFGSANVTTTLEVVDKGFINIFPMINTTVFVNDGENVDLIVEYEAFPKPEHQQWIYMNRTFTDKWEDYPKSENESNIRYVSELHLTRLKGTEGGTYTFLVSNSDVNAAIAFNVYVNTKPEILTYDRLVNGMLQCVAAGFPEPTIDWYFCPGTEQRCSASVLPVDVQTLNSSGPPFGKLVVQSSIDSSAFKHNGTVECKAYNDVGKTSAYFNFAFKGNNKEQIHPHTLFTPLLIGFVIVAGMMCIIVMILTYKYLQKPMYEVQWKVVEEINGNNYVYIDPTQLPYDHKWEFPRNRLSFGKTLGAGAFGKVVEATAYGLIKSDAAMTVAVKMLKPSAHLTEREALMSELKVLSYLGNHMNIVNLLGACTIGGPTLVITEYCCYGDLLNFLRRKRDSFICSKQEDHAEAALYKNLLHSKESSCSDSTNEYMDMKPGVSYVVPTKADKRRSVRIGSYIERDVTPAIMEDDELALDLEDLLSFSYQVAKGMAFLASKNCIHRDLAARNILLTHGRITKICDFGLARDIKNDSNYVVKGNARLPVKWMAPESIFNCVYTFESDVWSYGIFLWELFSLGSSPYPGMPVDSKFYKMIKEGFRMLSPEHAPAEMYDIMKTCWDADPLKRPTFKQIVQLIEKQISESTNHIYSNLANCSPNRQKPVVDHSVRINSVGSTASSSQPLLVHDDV
Sequence of Proto-oncogene tyrosine-protein kinase Src (P12931 2-536 limits assumed): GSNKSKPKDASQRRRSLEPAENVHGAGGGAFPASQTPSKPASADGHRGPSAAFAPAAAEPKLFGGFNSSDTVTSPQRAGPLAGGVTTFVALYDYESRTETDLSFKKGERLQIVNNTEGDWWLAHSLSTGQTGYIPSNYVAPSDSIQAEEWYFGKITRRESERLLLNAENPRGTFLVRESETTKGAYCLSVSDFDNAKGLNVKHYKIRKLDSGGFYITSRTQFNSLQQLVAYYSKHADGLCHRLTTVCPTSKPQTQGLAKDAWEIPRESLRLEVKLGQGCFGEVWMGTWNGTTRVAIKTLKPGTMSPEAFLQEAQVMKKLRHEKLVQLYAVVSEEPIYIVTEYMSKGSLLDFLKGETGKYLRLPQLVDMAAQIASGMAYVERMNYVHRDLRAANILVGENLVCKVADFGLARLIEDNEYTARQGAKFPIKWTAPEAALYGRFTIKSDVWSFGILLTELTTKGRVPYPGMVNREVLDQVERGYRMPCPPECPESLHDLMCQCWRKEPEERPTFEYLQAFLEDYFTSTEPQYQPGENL
Sequence of Macrophage colony-stimulating factor 1 receptor (P07333 whole entry): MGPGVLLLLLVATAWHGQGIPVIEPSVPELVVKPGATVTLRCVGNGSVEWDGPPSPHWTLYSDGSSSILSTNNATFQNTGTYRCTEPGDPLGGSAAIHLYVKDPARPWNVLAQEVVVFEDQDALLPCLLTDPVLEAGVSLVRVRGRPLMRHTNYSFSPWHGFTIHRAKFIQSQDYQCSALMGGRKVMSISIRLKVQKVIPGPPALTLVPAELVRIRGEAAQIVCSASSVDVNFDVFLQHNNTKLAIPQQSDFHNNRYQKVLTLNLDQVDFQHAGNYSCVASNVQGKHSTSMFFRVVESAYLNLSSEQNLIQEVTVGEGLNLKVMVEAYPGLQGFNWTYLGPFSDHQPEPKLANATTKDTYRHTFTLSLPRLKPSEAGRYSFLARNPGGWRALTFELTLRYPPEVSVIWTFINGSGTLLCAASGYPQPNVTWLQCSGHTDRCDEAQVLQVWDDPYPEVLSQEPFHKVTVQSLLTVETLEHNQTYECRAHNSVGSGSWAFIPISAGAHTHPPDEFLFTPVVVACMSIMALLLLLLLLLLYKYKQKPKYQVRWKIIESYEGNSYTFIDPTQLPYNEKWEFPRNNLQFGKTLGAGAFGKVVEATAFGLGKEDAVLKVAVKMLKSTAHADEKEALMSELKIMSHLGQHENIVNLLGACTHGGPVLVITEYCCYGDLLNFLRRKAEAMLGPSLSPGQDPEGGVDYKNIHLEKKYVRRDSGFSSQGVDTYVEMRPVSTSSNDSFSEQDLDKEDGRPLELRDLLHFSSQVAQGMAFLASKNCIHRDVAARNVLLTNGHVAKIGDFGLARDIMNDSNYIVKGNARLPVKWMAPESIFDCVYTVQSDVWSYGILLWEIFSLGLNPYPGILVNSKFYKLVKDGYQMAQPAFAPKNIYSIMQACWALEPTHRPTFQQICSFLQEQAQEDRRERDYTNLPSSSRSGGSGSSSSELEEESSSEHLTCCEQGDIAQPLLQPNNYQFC
Sequence of Dual specificity mitogen-activated protein kinase kinase 1 (Q02750 whole entry): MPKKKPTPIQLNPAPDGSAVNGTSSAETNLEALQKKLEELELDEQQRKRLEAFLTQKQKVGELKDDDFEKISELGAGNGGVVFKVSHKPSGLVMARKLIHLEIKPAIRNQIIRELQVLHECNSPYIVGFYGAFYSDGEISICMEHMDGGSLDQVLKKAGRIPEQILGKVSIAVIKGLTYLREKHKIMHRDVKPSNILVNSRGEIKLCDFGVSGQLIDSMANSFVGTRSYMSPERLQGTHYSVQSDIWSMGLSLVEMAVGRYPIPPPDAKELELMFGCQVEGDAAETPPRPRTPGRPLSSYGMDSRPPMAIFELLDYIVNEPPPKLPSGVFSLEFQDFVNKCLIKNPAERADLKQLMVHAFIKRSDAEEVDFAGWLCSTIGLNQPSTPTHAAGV
Sequence of Platelet-derived growth factor receptor alpha (P16234 whole entry): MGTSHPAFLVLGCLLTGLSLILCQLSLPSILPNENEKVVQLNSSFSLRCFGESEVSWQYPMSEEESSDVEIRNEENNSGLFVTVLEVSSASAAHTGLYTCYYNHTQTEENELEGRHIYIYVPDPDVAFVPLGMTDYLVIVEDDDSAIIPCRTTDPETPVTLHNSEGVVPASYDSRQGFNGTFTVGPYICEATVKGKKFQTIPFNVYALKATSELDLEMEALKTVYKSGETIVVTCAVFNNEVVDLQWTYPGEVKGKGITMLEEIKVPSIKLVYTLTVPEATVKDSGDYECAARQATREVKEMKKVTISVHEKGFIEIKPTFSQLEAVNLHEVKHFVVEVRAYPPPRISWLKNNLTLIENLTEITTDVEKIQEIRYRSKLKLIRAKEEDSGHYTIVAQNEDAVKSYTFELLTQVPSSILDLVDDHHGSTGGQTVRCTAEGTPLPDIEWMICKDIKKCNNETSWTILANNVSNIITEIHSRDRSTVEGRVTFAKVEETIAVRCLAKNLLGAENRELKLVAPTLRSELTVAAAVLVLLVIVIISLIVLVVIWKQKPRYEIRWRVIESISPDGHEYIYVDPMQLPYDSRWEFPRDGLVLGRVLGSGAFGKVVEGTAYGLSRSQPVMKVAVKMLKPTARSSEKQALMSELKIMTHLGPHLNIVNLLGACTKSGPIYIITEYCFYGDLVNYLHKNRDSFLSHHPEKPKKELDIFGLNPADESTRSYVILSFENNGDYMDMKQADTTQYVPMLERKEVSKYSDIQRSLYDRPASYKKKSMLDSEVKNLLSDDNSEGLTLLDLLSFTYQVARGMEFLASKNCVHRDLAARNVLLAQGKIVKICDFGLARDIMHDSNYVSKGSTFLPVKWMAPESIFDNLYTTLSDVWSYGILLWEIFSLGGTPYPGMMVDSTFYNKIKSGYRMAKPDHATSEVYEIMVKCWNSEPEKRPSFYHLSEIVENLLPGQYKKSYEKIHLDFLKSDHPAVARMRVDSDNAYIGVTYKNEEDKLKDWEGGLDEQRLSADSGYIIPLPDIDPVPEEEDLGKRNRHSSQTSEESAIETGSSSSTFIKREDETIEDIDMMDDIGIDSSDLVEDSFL
Sequence of Mitogen-activated protein kinase 8 (P45983 whole entry): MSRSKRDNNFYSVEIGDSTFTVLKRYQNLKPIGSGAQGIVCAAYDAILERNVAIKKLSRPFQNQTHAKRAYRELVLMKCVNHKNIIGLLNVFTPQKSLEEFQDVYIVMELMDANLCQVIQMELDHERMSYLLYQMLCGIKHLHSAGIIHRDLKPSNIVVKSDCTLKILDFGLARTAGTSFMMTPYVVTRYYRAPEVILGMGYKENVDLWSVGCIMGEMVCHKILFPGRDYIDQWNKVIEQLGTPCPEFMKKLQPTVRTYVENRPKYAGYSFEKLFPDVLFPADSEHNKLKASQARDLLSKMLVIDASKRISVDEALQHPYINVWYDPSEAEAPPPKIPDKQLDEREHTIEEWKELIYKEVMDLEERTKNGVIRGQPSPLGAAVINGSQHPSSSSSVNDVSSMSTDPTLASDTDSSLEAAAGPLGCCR

Structure (SMILES): COc1ccc(CNC(=O)N2CCN(c3ncnc4cc(OC)c(OC)cc34)CC2)cc1
concentration at 1 h [1]: 11600 ng/mL
concentration at 8 h [2]: 1400 ng/mL
concentration at 8 h [3]: 1900 ng/mL
concentration at 1 h [4]: 7300 ng/mL
IC50 [5]: 3.06 µM

Structure (SMILES): COc1cc2ncnc(N3CCN(/C(S)=N\Cc4cccnc4)CC3)c2cc1OC.Cl.Cl
concentration at 1 h [29]: 2600 ng/mL
concentration at 1 h [30]: 2600 ng/mL
concentration at 8 h [31]: < 100 ng/mL
concentration at 8 h [32]: < 100 ng/mL
solubility [23]: 2.2 µg/mL
AUC [25]: 9840 ng·h/mL
Cmax [25]: 6980 ng/mL
Tmax [25]: 0.67 h
half-life [25]: 2.11 h
logD [26]: 2.49
IC50 [5]: 0.28 µM

Structure (SMILES): COc1cc2ncnc(N3CCN(C(=O)Nc4ccsc4)CC3)c2cc1OC.Cl
IC50 [11]: > 30 uM l-1
IC50 [12]: 7.02 µM
IC50 [14]: 0.8 µM
IC50 (Protein kinase C (PKC)): > 30 uM l-1
IC50 [18]: > 30 uM l-1

Further lines, results first:

concentration at 1 h [6]: 5400 ng/mL
concentration at 1 h [7]: 8100 ng/mL
concentration at 8 h [8]: 1600 ng/mL
concentration at 8 h [9]: 900 ng/mL
IC50 [10]: 0.24 µM
IC50 [11]: > 200 uM l-1
IC50 [12]: > 30 µM
IC50 [13]: > 30 uM l-1
IC50 [14]: > 30 µM
IC50 [15]: > 30 µM
IC50 [16]: > 30 µM
IC50 (MAP kinase p38): > 30 uM l-1
IC50 [17]: > 30 µM
IC50 (Protein kinase C (PKC)): > 30 uM l-1
IC50 [18]: > 30 uM l-1
IC50 [19]: > 30 µM
IC50 [20]: > 30 µM
IC50 [21]: > 30 µM
Structure (SMILES): COc1cc2ncnc(N3CCN(/C(S)=N\Cc4ccccc4)CC3)c2cc1OC

concentration at 8 h [22]: 3700 ng/mL
solubility [23]: 2 µg/mL (≈ 5.01 µM)
concentration at 1 h [24]: 7700 ng/mL
AUC [25]: 145000 ng·h/mL
Cmax [25]: 15900 ng/mL
Tmax [25]: 3.33 h
half-life [25]: 4.25 h
logD [26]: 2.72
concentration at 8 h [27]: 700 ng/mL
concentration at 1 h [28]: 12400 ng/mL
Structure (SMILES): COc1cc2ncnc(N3CCN(C(=O)Nc4ccsc4)CC3)c2cc1OC
